Series [1] is described as follows: Inhibition of human soluble epoxide […] using fluorescent CMNPC as substrate after 10 mins by fluorometric assay. The procedure, abridged: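 Recombinant human sEH, expressed in Sf9 cells via baculovirus with a His tag that was later removed, purified by metal-affinity and anion-exchange chromatography. Enzyme at 1 nM final, preincubated with inhibitor 10 min at 30 °C in 25 mM Bis-Tris/HCl pH 7.0. CMNPC then added at 5 μM. 6-Methoxy-2-naphthaldehyde fluorescence (ex 330/em 465 nm) followed for 10 min. IC50 by regression of at least six points; mean of three runs.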

A short description of series [2]: Aqueous solubility of the compound in […] phosphate buffer at pH 7.4 relative to AUDA. The series is classed as physicochemical.
Series [3] can be described thus: Aqueous solubility of the compound in […] phosphate buffer at pH 7.4. Format: physicochemical. The procedure, abridged: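 Light-scattering method at 25± 1.5 °C. Compound in DMSO was added at varying concentrations to 0.1 M sodium phosphate, pH 7.4, at 5:95 (v/v) DMSO:buffer. Insolubility was read as the rise in turbidity, measured as optical density at 650 nm.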

≈ marks a conversion by molar mass, not a printed value.

One may read the IC50 as the midpoint of a concentration-inhibition curve. Low values mean greater potency in that assay, high ones weaker potency in that assay. `O=C(NCc1ccccc1)C12CC3CC(CC(C3)C1)C2` had an IC50 in series [1] greater than 1000 nM.

For `O=C(NCCCc1ccccc1)C1CC1`, in series [1], the IC50 was greater than 1000 nM.

As to `O=C(NCCCc1ccccc1)C1CCCC1`, the IC50 in series [1] was greater than 1000 nM.

`O=C(NCCCc1ccccc1)C1CCCCC1` came in with an IC50 in series [1] of 235 nM.

Turning to `O=C(NCCCc1ccccc1)C1CC=CCC1` (stereo unspecified), the IC50 in series [1] is 222 nM.

In turn, `O=C(NCCCc1ccccc1)C1CCC(C(F)(F)F)CC1` (stereo unspecified) had an IC50 in series [1] of 64 nM.

For `CC(C)(C)C1CCC(C(=O)NCCCc2ccccc2)CC1` (stereo unspecified), in series [1], it took 58 nM to reach half-maximal inhibition (IC50).

In turn, `O=C(NCCCc1ccccc1)C1CCC(O)CC1` (stereo unspecified) had an IC50 in series [1] greater than 1000 nM.

Molecule `O=C1CCC(C(=O)NCCCc2ccccc2)CC1` registered an IC50 in series [1] greater than 1000 nM.

On to `O=C(NCCCc1ccccc1)C1CCC(CO)CC1` (stereo unspecified), for which, in series [1], the IC50 came to 243 nM.

The molecule `O=C(NCCCc1ccccc1)C1CCCO1` (stereo unspecified) had an IC50 in series [1] greater than 1000 nM.

In series [1], `O=C(NCCCc1ccccc1)C1CCOCC1` had an IC50 greater than 1000 nM.

`COC(=O)C1CCC(C(=O)NCCCc2ccccc2)CC1` (stereo unspecified) displayed an IC50 in series [1] of 78 nM.

Regarding `O=C(O)C1CCC(C(=O)NCCCc2ccccc2)CC1` (stereo unspecified), the IC50 in series [1] was greater than 1000 nM.

`COC(=O)C1CCCCC1C(=O)NCCCc1ccccc1` (stereo unspecified) came in with an IC50 in series [1] greater than 1000 nM.

In series [1], `COC(=O)C1C2C=CC(C2)C1C(=O)NCCCc1ccccc1` (stereo unspecified) yielded an IC50 greater than 1000 nM.

With `O=C(NCCCc1ccccc1)C12CC3CC(CC(C3)C1)C2`, in series [1], the IC50 was 41 nM.

Turning to `O=C(NCCCc1ccccc1)C1CCc2ccccc2C1` (stereo unspecified), half-maximal inhibition in series [1] (IC50) required 15 nM.

Consider `O=C(NCCCc1ccccc1)C1(c2ccccc2)CC1`, for which the IC50 in series [1] is greater than 1000 nM.

Take `O=C(NCCCc1ccccc1)C1(c2ccccc2)CCCC1`: the half-maximal inhibitory concentration (IC50) in series [1] was greater than 1000 nM.

Regarding `O=C(NCCc1ccccc1)C12CC3CC(CC(C3)C1)C2`, the IC50 in series [1] is 230 nM.

On to `O=C(NCCCCc1ccccc1)C12CC3CC(CC(C3)C1)C2`, for which the IC50 in series [1] worked out at 180 nM.

The molecule `CCOC(=O)c1ccc(NC(=O)C23CC4CC(CC(C4)C2)C3)cc1` had an IC50 in series [1] of 101 nM.

Consider `COc1ccc(NC(=O)C23CC4CC(CC(C4)C2)C3)cc1`, for which the IC50 in series [1] was greater than 1000 nM.

The term solubility denotes the dissolved amount per volume that the medium holds. A high value points to a readily soluble substance. In the case of `COC(=O)c1ccc(CNC(=O)C23CC4CC(CC(C4)C2)C3)cc1`, in series [2], the “fold change (FC)” value came out at 2. The same molecule displayed an IC50 in series [1] of 9.1 nM. Further, in series [3], the solubility turned out to be 125 µM (≈ 40.9 µg/mL).

For the molecule `COC(=O)c1ccc(CCNC(=O)C23CC4CC(CC(C4)C2)C3)cc1`, the IC50 in series [1] was found to be 230 nM.

On to `COC(=O)c1ccc2cc(NC(=O)C34CC5CC(CC(C5)C3)C4)ccc2c1`, for which, in series [1], the IC50 was 65 nM.

As to `COC(=O)c1ccc(CNC(=O)C2CCc3ccccc3C2)cc1` (stereo unspecified), the “fold change (FC)” value in series [2] worked out at 2. The molecule also gave an IC50 in series [1] of 2.1 nM. Besides, the solubility in series [3] is 125 µM (≈ 40.4 µg/mL).

In turn, `COC(=O)c1ccc(CNC(=O)c2ccc3ccccc3c2)cc1` came in with an IC50 in series [1] of 6.6 nM. Also, the solubility in series [3] stood at 31 µM (≈ 9.9 µg/mL).

On to `COC(=O)c1ccc(CNC(=O)c2ccc3cc(O)ccc3c2)cc1`, for which the IC50 in series [1] came to 1.8 nM. Moreover, in series [3], the solubility came out at 31 µM (≈ 10.4 µg/mL).

`COC(=O)c1ccc(CNC(=O)c2ccc3cc(OC)ccc3c2)cc1`: the IC50 in series [1] was 2.4 nM. The solubility in series [3] worked out at 15 µM (≈ 5.24 µg/mL).

In series [1], `CN(CCCc1ccccc1)C(=O)C12CC3CC(CC(C3)C1)C2` registered an IC50 of 723 nM.

`O=C(O)CCCCCCCCCCCNC(=O)NC12CC3CC(CC(C3)C1)C2` had a solubility in series [3] of 63 µM (≈ 24.7 µg/mL).

In series [1], `O=C(NCCCc1ccccc1)[C@@H]1C[C@H]1c1ccccc1` (relative stereo) gave an IC50 of 288 nM.
